# Measured values as given in article PMC9236207 (ACS Pharmacology & Translational Science, 2022).
# Tests used:
# ACE2 [1] = target: T1, ACE2 (Homo sapiens, UniProt Q9BYF1); assay: ACE2 enzymatic assay; format: biochemical
# Summary of the method: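 Fluorometric assay with His-tagged ACE2 extracellular domain at 0.2 nM final in PBS pH 7.4, 0.01% Tween-20, preincubated with compound for 15 min at RT. Then MCA-Ala-Pro-Lys(Dnp)-OH substrate was added (60 μM stock). Fluorescence read at 340/440 nm at 0 and 15 min, RT.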
# ACE2 [2] = target: T1, ACE2; assay: ACE2 binding by microscale thermophoresis
# Summary of the method: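 Seven-point twofold compound dilution series. MST at 45% excitation and medium MST power. Kd (± standard error) fitted from the change in normalized fluorescence. A poly-His peptide counterscreen was run under identical conditions.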
# T1 sequence (Q9BYF1 18-740): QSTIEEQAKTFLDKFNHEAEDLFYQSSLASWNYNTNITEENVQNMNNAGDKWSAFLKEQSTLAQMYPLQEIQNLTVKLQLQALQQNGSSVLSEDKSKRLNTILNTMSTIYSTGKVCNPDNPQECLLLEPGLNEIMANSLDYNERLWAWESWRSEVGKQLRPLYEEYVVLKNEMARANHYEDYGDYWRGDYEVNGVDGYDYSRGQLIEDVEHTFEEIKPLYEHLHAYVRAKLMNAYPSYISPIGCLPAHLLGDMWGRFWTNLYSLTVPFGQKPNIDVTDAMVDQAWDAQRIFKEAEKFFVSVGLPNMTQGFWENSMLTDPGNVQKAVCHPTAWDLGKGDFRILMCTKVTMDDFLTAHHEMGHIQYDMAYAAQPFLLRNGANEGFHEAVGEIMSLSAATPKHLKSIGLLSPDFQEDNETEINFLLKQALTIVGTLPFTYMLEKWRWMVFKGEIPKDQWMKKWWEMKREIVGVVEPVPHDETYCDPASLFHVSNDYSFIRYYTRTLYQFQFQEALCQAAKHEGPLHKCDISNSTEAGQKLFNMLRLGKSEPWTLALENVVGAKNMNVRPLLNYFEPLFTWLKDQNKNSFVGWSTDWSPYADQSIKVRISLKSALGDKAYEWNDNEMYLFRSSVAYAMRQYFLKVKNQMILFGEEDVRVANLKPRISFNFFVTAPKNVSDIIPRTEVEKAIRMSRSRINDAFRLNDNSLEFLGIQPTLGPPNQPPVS
smiles,measurement,setting,value
CC(C)C[C@H](N[C@@H](Cc1cncn1Cc1cc(Cl)cc(Cl)c1)C(=O)O)C(=O)O [MLN-4760],IC50,ACE2 [1],1.5 nM
same,Kd,ACE2 [2],702 nM
